Test results published in paper PMC8489793 (ACS chemical biology, 2019).
“Also recorded” adds a separate entry of the source.

Legend:
[1] = test system: malignant pleural effusion cells (PE1005339); assay: 12-point dose–response assay in malignant pleural effusion cells; assay type: cell-based, human; settings: PE1005339 tumor cells; 12-point dose–response; 4 days
How it was run: (§1)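 Dose–response after 4 days of treatment in immortalized primary human mammary epithelial cells (hTERT-HMEC) or in primary metastatic, chemoresistant breast cancer cells from a patient's malignant pleural effusion. A 12-point series is stated for the effusion cells. Mean and SD of three replicates.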

PyMT mammary tumors = assay: transplanted PyMT mouse mammary tumor model; assay type: in vivo
How it was run: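 PyMT-expressing mouse mammary cells were transplanted into the fat pads of 3-week-old female FVB mice. Tumour-bearing mice were assigned to four groups for 21 days: test compound 100 mg/kg i.p. once daily, 25 mM ZnSO4 continuously in drinking water, both, or PBS i.p. once daily. Mice were euthanised at 2 cm tumour diameter, and Kaplan–Meier survival analysis was used.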

MCF-10A and MCF-7 cells = assay: evaluation of focused library; assay type: cell-based, human; settings: MCF-7 versus MCF-10A; listed as compound 4
How it was run: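 MCF-7 breast cancer and untransformed MCF-10A mammary epithelial cells were given a range of test compound concentrations to generate dose–response curves. MCF-7 EC50 was the mean of three replicates. ΔAUC was the difference in area under the curve between MCF-7 and MCF-10A.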

MCF-10A cells [2] = assay: long-term colony formation after 24 h treatment; assay type: cell-based, human; settings: 24 h treatment then 3 weeks without compound
How it was run: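 Cells treated 24 h, then cultured 21 days in compound-free medium. Surviving colonies stained with crystal violet and quantified. Mean and SD of four replicates.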

MCF-7 cells [3] = assay: total cellular Zn^2+ by ICP-AES; assay type: cell-based, human; settings: 3 h, ZNA or ZNA/ZnSO4
How it was run: (§2)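 Total cellular zinc determined by inductively coupled plasma atomic emission spectroscopy after 3 h treatment with test compound alone or together with ZnSO4.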

MCF-7 cells [4] = assay: intracellular Zn^2+ by FluoZin-3 and flow cytometry; assay type: cell-based, human
How it was run: (§3)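 Intracellular free Zn2+ measured by FluoZin-3 staining and flow cytometry after 1, 3, 24 or 48 h of treatment with test compound, with or without ZnSO4. For MCF-7, an extra 24 h arm included actinomycin D to block transcription. Mean and SEM of three replicates, compared with control.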

MCF-10A cells [5] = assay: total cellular Zn^2+ by ICP-AES; assay type: cell-based, human; settings: cotreatment with Zn^2+
How it was run: as §2

[6] = test system: MCF-7, T47D, and MDA-MB231 breast cancer cell lines; assay: dose–response assays in breast cancer cell lines; assay type: cell-based, human; settings: malignant cell lines; 5 days
How it was run: (§4)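 Viability dose–response after 5 days of treatment in untransformed MCF-10A cells and in MCF-7, T47D and MDA-MB-231 breast cancer lines. Mean and SD of three replicates.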

MCF-7 cells [7] = assay: cell death by propidium iodide staining and flow cytometry; assay type: cell-based, human; settings: cotreatment with ZnSO4, within 24 h
How it was run: (§5)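 Cells treated 24 h with test compound combined with ZnSO4, then stained with propidium iodide and analysed by flow cytometry. Mean and SEM of three replicates, normalized to the control sample.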

hTERT-HMEC = assay: dose–response assay in immortalized mammary epithelial cells; assay type: cell-based, human; settings: therapeutic window; hTERT-HMEC per Figure 2C; 4 days
How it was run: as §1

MCF-10A cells [8] = assay: cellular proliferation by EdU incorporation; assay type: cell-based, human; settings: 6 h
How it was run: (§6)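 Proliferation measured as percent EdU incorporation after 6 h with test compound (30 μM) and/or ZnSO4 (30 μM). Mean and SEM of three experimental replicates; compared against control.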

MCF-7 cells [9] = assay: FluoZin-3 and LysoTracker colocalization; assay type: cell-based, human; settings: ZNA (30 μM) and ZnSO4 (30 μM), 2 h
How it was run: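 Cells exposed 2 h to test compound (30 μM) and/or ZnSO4 (30 μM). Costained with FluoZin-3 (zinc), LysoTracker (lysosomes) and Hoechst, then imaged by fluorescence microscopy. Overlap of FluoZin-3 and LysoTracker signals quantified.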

[10] = test system: MT1 and MT2 in renal and hepatic tissue; assay: RT-PCR of metallothionein expression in tissue of treated mice; assay type: in vivo; settings: 100 mg/kg intraperitoneal, nontumor bearing FVB/NJ mice
How it was run: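 Nontumor-bearing FVB/NJ mice received 100 mg/kg test compound intraperitoneally or vehicle, and were sampled 3 or 24 h later. MT1 and MT2 expression in kidney and liver was measured by real-time PCR, normalised to β-actin and expressed relative to controls.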

MCF-10A [11] = assay: dose–response assay in untransformed mammary epithelial cell line; assay type: cell-based, human; settings: 5 days
How it was run: as §4

[12] = test system: primary mouse mammary epithelial cells (MECs) organoids; assay: 3D organoid model of normal mammary growth and branching morphogenesis; assay type: cell-based; settings: for delay in branching morphogenesis: single agent; for organoids killed: 3D branching assay
How it was run: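 Primary mouse mammary epithelial cells embedded in Matrigel and stimulated to branch with FGF2. Test compound and/or ZnSO4, or vehicle, added from 48 h. At 144 h, organoids stained with Hoechst (nuclei), calcein AM (live) and SYTOX Orange (dead), then imaged.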

[13] = test system: caspase 3/7, 8, or 9 activity in T47D, MDA-MB-231, and MCF-10A; assay: quantification of caspase activity; assay type: cell-based, human; settings: 6 or 72 h
How it was run: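 Caspase activity quantified after 6 or 72 h exposure to test compound with ZnSO4; staurosporine used as positive control. Mean and SD of three replicates.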

[14] = test system: metal trafficking genes in MCF-7 cells; assay: RT-PCR of metal trafficking gene induction; assay type: cell-based, human; settings: ZNA 30 μM, 3 or 24 h, normalized to GAPDH
How it was run: (§7)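 Real-time PCR of metal trafficking gene induction after 3 or 24 h exposure to test compound at 30 μM, run in quadruplicate.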

MCF-10A cells [15] = assay: intracellular Zn^2+ by FluoZin-3 and flow cytometry; assay type: cell-based, human
How it was run: as §3

[16] = test system: metal trafficking genes in MCF-10A cells; assay: RT-PCR of metal trafficking gene induction; assay type: cell-based, human; settings: ZNA 30 μM, 3 or 24 h, normalized to GAPDH
How it was run: as §7

MCF-10A [17] = assay: cell death by propidium iodide staining and flow cytometry; assay type: cell-based, human
How it was run: as §5

cancer cells = assay: long-term colony formation after 24 h treatment; assay type: cell-based, human; settings: 24 h treatment then 3 weeks without compound
How it was run: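 Cells were exposed to test compound for 24 h, then grown in compound-free medium for 21 days. Colonies were stained with crystal violet and quantified, and the mean and standard deviation of four replicates were reported.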

[18] = test system: MCF-10 and MCF-7 cell lines; assay: cell viability; assay type: cell-based, human
How it was run: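 Test compound combined with exogenously added transition metal ions. Viability read as cellular ATP content after 24 h of treatment. Mean and SEM of three replicates, each normalized to its respective control.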

MCF-7 cells [19] = assay: cellular proliferation by EdU incorporation; assay type: cell-based, human; settings: 6 h
How it was run: as §6

[20] = test system: transformed and untransformed cell types; assay type: cell-based; settings: ZNA (30 μM) or clioquinol (30 μM) with ZnSO4; propidium iodide
[21] = test system: PyMT primary tumor organoids; assay: 3D primary tumor organoid culture; assay type: cell-based; settings: 144 h
How it was run: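 PyMT mouse tumor cells embedded as organoids in Matrigel and cultured 144 h. Test compound and/or ZnSO4, or vehicle, present from 48 h to the end. Final staining with Hoechst, calcein AM (live) and SYTOX Orange (dead), then imaged.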

[22] = test system: cytosolic cathepsin in MCF-7 cells; assay: cytosolic cathepsin activity / cytoplasmic fractionation; assay type: cell-based, human
How it was run: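 Cells given test compound plus ZnSO4 for 6 h. Cytoplasmic cathepsin activity then measured with an enzymatic assay and expressed as mean activity relative to control. SEM of three experimental replicates.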

[23] = test system: transformed and untransformed cells; assay: cell viability; assay type: cell-based; settings: 48 h; ATP quantification
[24] = test system: a variety of cancer cell lines; settings: read-out: IC50s; cited from earlier work
[25] = test system: untransformed mouse MECs and MCF-10A cells, in comparison to MCF-7 cells; assay: intracellular Zn^2+ by FluoZin-3, comparison of zinc interactors; assay type: cell-based; settings: 3 h, absence of exogenous Zn^2+
[26] = test system: immortalized human mammary epithelial cells (hTERT-HMEC); settings: 10 μM; cited from earlier work
[27] = test system: primary metastatic tumor cells derived from malignant pleural effusions (PEs) of breast cancer patients; settings: 10 μM; PE cells; cited from earlier work
[28] = test system: epidermal growth factor (EGF)-stimulated DNA synthesis; settings: cited from earlier work

Compound: COc1ccc(-c2c(Cc3ccccc3)[nH]/c(=N\C(=O)c3ccccc3F)n2C)cc1 [ZNA, zinaamidole A]
- EC50 [1]: 4.12 µM
- survival versus control-treated or ZnSO4-only groups (PyMT mammary tumors; ZNA 100 mg/kg i.p. once a day plus 25 mM ZnSO4 in drinking water, 21 days): significant survival advantage
- general toxicity, adverse reactions, body weight (PyMT mammary tumors; ZNA 100 mg/kg i.p. once a day, 21 days): no general toxicity, adverse reactions, or decreases in body weight
- survival versus control-treated or ZnSO4-only groups (PyMT mammary tumors; ZNA alone 100 mg/kg i.p. once a day for 21 days): significant survival advantage
- general toxicity, adverse reactions, body weight (PyMT mammary tumors; combination of ZNA and ZnSO4, 21 days): no general toxicity, adverse reactions, or decreases in body weight
- potency and selectivity (EC50 in MCF-7, ΔAUC between MCF-7 and MCF-10A) (MCF-10A and MCF-7 cells): significant increase in potency and selectivity; also recorded: greatest balance of potency and selectivity
- effect on long-term proliferative potential (colonies) (MCF-10A cells [2]): greatly attenuated
- total cellular Zn^2+ (ICP-AES) (MCF-7 cells [3]): increase in total cellular Zn^2+
- intracellular Zn^2+ on cotreatment with Actinomycin D versus ZNA-alone (MCF-7 cells [4]; 24 h, with ACTD): statistically significant increase
- increase in FluoZin-3 fluorescence (intracellular Zn^2+) (MCF-7 cells [4]; 48 h, no exogenous Zn^2+): 13 fold
- intracellular Zn^2+ concentration (FluoZin-3) (MCF-7 cells [4]; in the presence of 30 μM Zn^2+, 3 h): 170 times
- total cellular Zn^2+ (ICP-AES) (MCF-10A cells [5]): below detectable levels
- cell viability [6]: decreased cell viability
- cell death (MCF-7 cells [7]): > 80%
- IC50 (hTERT-HMEC): > 100 µM
- EdU incorporation (MCF-10A cells [8]; ZNA (30 μM)/ZnSO4 (30 μM)): only partially inhibiting
- EdU incorporation (MCF-10A cells [8]; ZNA alone 30 μM): only a partial reduction
- FluoZin-3 and LysoTracker overlap (MCF-7 cells [9]): significant increase
- MT1 and MT2 expression versus control treated mice ([10]; 3 h): increased
- MT1 and MT2 expression ([10]; 24 h): decreased
- sensitivity (cell viability) (MCF-10A [11]): reduced sensitivity
- organoids healthy with no visible extruding cells ([12]; combination ZNA/ZnSO4, 144 h): Greater than 60%
- organoids with either full or partial branching ([12]; combination ZNA/ZnSO4, 144 h): approximately 90%
- delay in branching morphogenesis [12]: 24 h
- caspase 3/7, 8, or 9 activity ([13]; ZNA alone, MDA-MB-231, MCF-10A): either minimal or not observed
- caspase 3/7, 8, or 9 activity ([13]; ZNA/ZnSO4, MDA-MB-231, MCF-10A): either minimal or not observed
- metal trafficking gene expression [14]: 75 fold
- increase in intracellular Zn^2+ (FluoZin-3) (MCF-10A cells [15]; 48 h, no exogenous Zn^2+): 2 fold
- intracellular Zn^2+ level versus vehicle control (FluoZin-3) (MCF-10A cells [15]; cotreatment with Zn^2+): less than 10 fold
- metal trafficking gene expression [16]: 5 fold
- cell death (MCF-10A [17]; ZNA alone, 24 h): unaffected
- cell death (MCF-10A [17]; combination with ZnSO4, 24 h): unaffected
- long-term proliferative potential (colonies) (cancer cells): significantly affected long-term proliferative potential
- effect on cell viability in combination with Zn^2+ ([18]; MCF-10A and MCF-7, 24 h, ATP): highly synergistic and cancer selective
- effect on cell viability in cotreatment with Cu^2+ ([18]; MCF-10 and MCF-7, 24 h, ATP): nonselective cell death
- effect on cell viability with Ni, Co, and Mn compared to ZNA alone ([18]; broader series of metals): minimal changes in cell viability
- effect on cell viability in combination with Fe^2+ ([18]; untransformed and transformed cell lines, 24 h, ATP): relatively little effect
- EdU incorporation (MCF-7 cells [19]; ZNA (30 μM)/ZnSO4 (30 μM)): complete block
- EdU incorporation (MCF-7 cells [19]; ZNA alone 30 μM): only a partial reduction
- cytotoxic effect of combination with ZnSO4, time-course [20]: only observed in the transformed cell line
- organoids with strong cell extrusion phenotype ([21]; ZNA-alone): about 70%
- organoids to which treatment was cytotoxic ([21]; ZNA/ZnSO4 cotreatment): over 80%
- cytosolic cathepsin activity ([22]; MCF-7, combination of ZNA and ZnSO4, 6 h): significant increase
- cytosolic cathepsins B, D, and L relative to untreated cells ([22]; MCF-7s, ZNA/ZnSO4, cytoplasmic fractionation): increase

Compound: Oc1c(I)cc(Cl)c2cccnc12 [clioquinol]
- toxicity of combination with ZnSO4 [23]: toxic to both transformed and untransformed cells
- IC50 [24]: 5 to 50 µM
- intracellular Zn^2+ levels (FluoZin-3) [25]: increase in intracellular Zn^2+
- organoids killed ([12]; compound alone): 100%
- organoids killed ([12]; with ZnSO4): 100%
- cytotoxic effect of combination with ZnSO4, time-course [20]: cytotoxic toward all cell types tested

Compound: naamidine A
- intracellular Zn^2+ levels (FluoZin-3) [25]: decreased or unchanged
- organoids killed ([12]; compound alone): 100%
- effect of exogenous ZnSO4 on cytotoxic effects in organoids ([12]; with exogenous ZnSO4): rescued the cytotoxic effects
- decrease in cell viability [26]: 100%
- decrease in cell viability [27]: 100%
- inhibition of EGF-stimulated DNA synthesis [28]: submicromolar

Compound: O=S(=O)([O-])[O-].[Zn+2] [ZnSO4]
- delay in branching morphogenesis [12]: 24 h
